In ChEMBL document CHEMBL1125582, “4-hydroxythiazole inhibitors of 5-lipoxygenase” (J Med Chem, 1991):
Active and inactive are the calls of the source. The calls are words filed in the database; no cut-off is given here.

Key:
[1] = molecular target: T1, Polyunsaturated fatty acid 5-lipoxygenase (Rattus norvegicus) (UniProt P12527); experiment: The compound was tested for the in vitro inhibition of 5-lipoxygenase from the 20000 g supernatant of RBI-1 cells; NS indicates nonsignificant inhibition at 32 uM concentration; format: cell-based
T1 sequence (whole entry): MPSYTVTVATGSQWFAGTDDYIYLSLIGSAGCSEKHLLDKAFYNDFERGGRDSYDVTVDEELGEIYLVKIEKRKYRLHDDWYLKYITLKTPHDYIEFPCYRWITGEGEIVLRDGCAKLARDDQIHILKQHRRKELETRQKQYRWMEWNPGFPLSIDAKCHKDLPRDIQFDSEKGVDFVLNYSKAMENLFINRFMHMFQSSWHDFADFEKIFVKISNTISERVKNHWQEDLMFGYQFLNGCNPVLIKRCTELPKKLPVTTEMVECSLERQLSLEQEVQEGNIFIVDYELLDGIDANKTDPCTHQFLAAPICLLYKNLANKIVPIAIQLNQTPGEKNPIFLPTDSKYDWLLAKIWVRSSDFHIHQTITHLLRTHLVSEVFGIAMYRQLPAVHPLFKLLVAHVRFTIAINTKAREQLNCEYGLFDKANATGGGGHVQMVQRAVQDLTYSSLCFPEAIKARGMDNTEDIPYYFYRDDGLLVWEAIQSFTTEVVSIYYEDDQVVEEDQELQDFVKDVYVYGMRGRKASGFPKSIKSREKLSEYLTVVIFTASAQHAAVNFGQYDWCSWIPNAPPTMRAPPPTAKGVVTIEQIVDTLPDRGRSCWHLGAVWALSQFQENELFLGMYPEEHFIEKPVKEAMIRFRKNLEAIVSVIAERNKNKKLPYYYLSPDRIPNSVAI
In short: (§1)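 20000g supernatant of homogenized RBL-1 cells (7.5 × 10⁶ cell equiv/mL) preincubated 20 min at 37 °C with inhibitor or 2% Me₂SO vehicle in pH 6.8 BES/PIPES buffer with EDTA, NaCl, 0.7 mM CaCl₂. Reaction started with 66 μM [¹⁴C]arachidonic acid. [¹⁴C]-5-HETE counted by scintillation, corrected for [³H]-5-HETE recovery.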

[2] = molecular target: T1, Polyunsaturated fatty acid 5-lipoxygenase (Rattus norvegicus); experiment: The compound was tested for the in vitro inhibition of 5-lipoxygenase (5-lo) from the 20000 g supernatant of RBI-1 cells at a concentration of 30 uM; format: cell-based; in short: as §1
[3] = molecular target: T2, Polyunsaturated fatty acid 5-lipoxygenase (Rattus norvegicus, UniProt P12527); experiment: In vitro inhibition of 5-lipoxygenase (5-lo) from the 20000 g supernatant of RBI-1 cells; format: cell-based
T2 sequence (P12527 whole entry): T1 sequence (whole entry)

[4] = molecular target: T1, Polyunsaturated fatty acid 5-lipoxygenase (Rattus norvegicus); experiment: The compound was tested for the in vitro inhibition of 5-lipoxygenase (5-lo) from the 20000 g supernatant of RBI-1 cells; NS indicates nonsignificant inhibition at 32 uM concentration; format: cell-based; in short: as §1
[5] = molecular target: T2, Polyunsaturated fatty acid 5-lipoxygenase; experiment: Inhibition of 5-lipoxygenase (5-lo) in intact rat polymorphonuclear leukocyte RPMNL
In short: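 Pleural PMNL from carrageenan-injected male Sprague-Dawley rats (200-250 g). Erythrocytes lysed with water, cells washed and held in HEPES/Earle's salts pH 7.0 with 1 mg/mL BSA. 5×10^6 cells preincubated 15 min at 37 °C with compound or DMSO (final 2%). Stimulated with A23187 (final 8.3 μM) for 10 min, stopped on ice. Methanol extracts assayed for LTB₄ by HPLC.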

[6] = molecular target: T3, Polyunsaturated fatty acid 5-lipoxygenase (Homo sapiens, UniProt P09917); experiment: The compound was tested for the inhibition of 5-lipoxygenase (5-lo) in human whole blood (HWBL); format: tissue-based
T3 sequence (P09917 whole entry): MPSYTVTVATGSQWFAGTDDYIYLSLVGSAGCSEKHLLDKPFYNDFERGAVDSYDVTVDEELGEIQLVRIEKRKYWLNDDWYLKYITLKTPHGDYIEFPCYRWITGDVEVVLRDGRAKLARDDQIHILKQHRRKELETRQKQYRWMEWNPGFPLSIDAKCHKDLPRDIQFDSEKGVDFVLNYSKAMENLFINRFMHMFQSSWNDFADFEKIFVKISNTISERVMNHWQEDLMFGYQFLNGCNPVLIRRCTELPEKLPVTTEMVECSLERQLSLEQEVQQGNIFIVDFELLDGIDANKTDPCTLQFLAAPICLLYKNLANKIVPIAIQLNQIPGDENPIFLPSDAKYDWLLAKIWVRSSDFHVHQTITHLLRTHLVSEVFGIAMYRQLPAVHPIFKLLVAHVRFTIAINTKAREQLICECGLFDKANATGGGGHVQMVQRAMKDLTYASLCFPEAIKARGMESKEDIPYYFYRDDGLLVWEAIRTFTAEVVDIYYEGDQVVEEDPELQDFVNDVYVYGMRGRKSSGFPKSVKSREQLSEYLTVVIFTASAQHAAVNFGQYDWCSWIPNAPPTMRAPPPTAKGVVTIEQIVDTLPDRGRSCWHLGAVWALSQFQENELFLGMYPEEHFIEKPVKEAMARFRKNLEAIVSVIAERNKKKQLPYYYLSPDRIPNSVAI
In short: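 Heparinized (20 units/mL) human blood preincubated 15 min at 37 °C with compound or vehicle. Challenged with A23187 in DMSO (final 50 μM) for 30 min, then chilled and centrifuged. Plasma extracted with 4 volumes methanol for at least 2 h at 3 °C. LTB₄ measured by RIA or EIA.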

[7] = molecular target: T4, Arachidonate 12-lipoxygenase (Rattus norvegicus) (UniProt Q02759); experiment: The compound was tested for the in vitro inhibition of platelet 12-lipoxygenase at a concentration of 100 uM
T4 sequence (whole entry): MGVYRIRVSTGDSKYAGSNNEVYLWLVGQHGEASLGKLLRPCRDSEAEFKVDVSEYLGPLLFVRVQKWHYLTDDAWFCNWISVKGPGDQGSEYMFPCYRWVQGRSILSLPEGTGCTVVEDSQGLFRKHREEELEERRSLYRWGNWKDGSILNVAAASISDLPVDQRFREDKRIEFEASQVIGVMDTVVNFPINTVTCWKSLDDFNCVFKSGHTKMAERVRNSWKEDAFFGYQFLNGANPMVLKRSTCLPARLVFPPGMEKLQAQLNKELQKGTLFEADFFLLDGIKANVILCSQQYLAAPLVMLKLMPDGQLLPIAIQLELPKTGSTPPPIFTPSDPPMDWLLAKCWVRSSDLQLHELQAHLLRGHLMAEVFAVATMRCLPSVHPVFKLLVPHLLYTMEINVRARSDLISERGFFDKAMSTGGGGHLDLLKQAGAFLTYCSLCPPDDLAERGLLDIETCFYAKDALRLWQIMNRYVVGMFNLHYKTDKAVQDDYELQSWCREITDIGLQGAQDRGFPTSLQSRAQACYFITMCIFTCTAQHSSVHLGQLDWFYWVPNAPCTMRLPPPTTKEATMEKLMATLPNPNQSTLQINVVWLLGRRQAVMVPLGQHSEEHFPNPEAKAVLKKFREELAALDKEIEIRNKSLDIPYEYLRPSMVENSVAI

[8] = tested on: 15-lipoxygenase (Glycine max); experiment: The compound was tested for the in vitro inhibition of 15-lipoxygenase of soybean at a concentration of 100 uM; conditions: at 100 µM
[9] = tested on: cyclooxygenase (Ovis aries); experiment: The compound was tested for the in vitro inhibition of Prostaglandin G/H synthase of sheep seminal vesicle at a concentration of 100 uM

Cc1nc(O)c(C)s1
inhibition [1]: inactive

Cc1sc(NN)nc1O
inhibition [1]: inactive

CCOC(=O)c1sc(-c2ccccc2)nc1O
inhibition [2]: 17%

Cc1sc(-c2ccc(C(N)=O)cc2)nc1O
IC50 [3]: 4.8 µM

COc1nc(-c2ccccc2)sc1-c1ccccc1
inhibition [4]: inactive

COC(=O)Cc1sc(-c2ccccc2)nc1O
IC50 [5]: 2.1 µM

Cc1sc(-c2ccc(C(F)(F)F)cc2)nc1O
IC50 [3]: 2.5 µM

CCCc1sc(-c2ccccc2)nc1OC(=O)OCC
IC50 [6]: 4.5 µM | IC50 [5]: 0.7 µM

Nc1nc(-c2ccccc2)sc1-c1ccccc1
inhibition [4]: inactive

CCCCC(=O)Oc1nc(-c2ccccc2)sc1-c1ccccc1
IC50 [3]: 9.1 µM

Cc1sc(-c2ccco2)nc1O
IC50 [3]: 2.4 µM

CCCCc1sc(-c2ccccc2)nc1OC(C)=O
IC50 [5]: 0.5 µM

CC(=O)Oc1nc(-c2ccccc2)sc1-c1ccccc1
IC50 [6]: 0.45 µM | IC50 [3]: 0.4 µM

COc1ccc(-c2nc(O)c(-c3ccccc3)s2)cc1
inhibition [7]: 6% | IC50 [6]: 2.4 µM | IC50 [3]: 0.37 µM | IC50 [5]: 0.45 µM | inhibition [8]: 22% | inhibition [9]: 25%

Cc1sc(-c2ccc(C(=O)O)cc2)nc1O
IC50 [3]: 30 µM

Cc1sc(-c2cnc3ccccc3c2)nc1O
IC50 [3]: 16 µM

Cc1sc(-c2ccncc2)nc1O
IC50 [3]: 14 µM

Cc1sc(-c2cccs2)nc1O
IC50 [3]: 1.4 µM

CCCc1sc(-c2ccccc2)nc1OC(=O)OCc1ccccc1
IC50 [3]: 2.8 µM | IC50 [5]: 1.2 µM

Cc1ccc(-c2nc(O)c(C)s2)cc1
IC50 [5]: 1.2 µM

CCCCCC/C(O)=C\C/C=C\C/C=C\C=C\CCCCC(=O)O
IC50 [3]: 7.3 µM

CCCc1sc(-c2ccccc2)nc1OC(=O)Nc1ccccc1
IC50 [3]: 0.46 µM | IC50 [5]: 1 µM

Oc1nc(-c2ccc(F)cc2)sc1-c1ccccc1
inhibition [7]: 0% | IC50 [6]: 0.47 µM | IC50 [3]: 0.5 µM | inhibition [8]: 16% | inhibition [9]: 20%

Oc1nc(-c2ccncc2)sc1-c1ccccc1
IC50 [3]: 0.54 µM

Cc1sc(-c2cc[nH]n2)nc1O
IC50 [3]: 31 µM

CCCCC/C=C/C/C=C/C/C=C/C/C=C/CCCC(=O)NO
IC50 [3]: 2.2 µM

O=C(O)c1ccc(-c2nc(O)c(-c3ccccc3)s2)cc1
IC50 [3]: 1.2 µM

CCOC(=O)c1nc(O)c(C)s1
inhibition [4]: inactive

Oc1nc(-c2ccccc2)sc1CCc1ccccc1
inhibition [7]: 3% | inhibition [8]: 34% | inhibition [9]: 11%

CCCc1sc(-c2ccccc2)nc1OS(C)(=O)=O
inhibition [4]: inactive

Cc1sc(-c2ccccn2)nc1O
IC50 [3]: 2.1 µM

CCCc1sc(-c2ccccc2)nc1OC(C)=O
IC50 [3]: 0.53 µM | IC50 [5]: 0.66 µM

Cc1sc(-c2ccc([N+](=O)[O-])cc2)nc1O
IC50 [3]: 1.6 µM

Cc1sc(-c2ccc(S(N)(=O)=O)cc2)nc1O
IC50 [3]: 2.2 µM

CCCCNC(=O)Oc1nc(-c2ccccc2)sc1CCC
IC50 [6]: 5.5 µM | IC50 [3]: 24 µM | IC50 [5]: 0.8 µM

CCCc1sc(-c2ccccc2)nc1OC(=O)NC
IC50 [6]: 5.1 µM | IC50 [3]: 8.8 µM | IC50 [5]: 0.4 µM

Oc1nc(-c2cccnc2)sc1-c1ccccc1
IC50 [6]: 2.9 µM | IC50 [3]: 1.1 µM

Cc1sc(N)nc1O
inhibition [1]: inactive

Cc1sc(-c2ccc(N)cc2)nc1O
IC50 [3]: 15 µM

CC(=O)c1ccc(-c2nc(O)c(C)s2)cc1
IC50 [3]: 1.4 µM

CC(=O)Oc1nc(-c2ccc(-c3ccccc3)cc2)sc1-c1ccccc1
IC50 [3]: 1.4 µM | IC50 [5]: 0.9 µM

Cc1nc(O)c(-c2ccccc2)s1
IC50 [6]: 5.1 µM | IC50 [3]: 0.7 µM

O=C(O)Cc1sc(-c2ccccc2)nc1O
inhibition [2]: 24%

CCOC(=O)Cc1nc(O)c(C)s1
inhibition [4]: inactive

Cc1sc(-c2ccc(SC(F)(F)F)cc2)nc1O
IC50 [3]: 2.7 µM

COc1ccc(-c2nc(O)c(C)s2)cc1
IC50 [3]: 1.1 µM

Oc1sc(-c2ccccc2)nc1-c1ccccc1
IC50 [3]: 6.9 µM

Cc1sc(C(=O)O)nc1O
inhibition [4]: inactive

Oc1nc(-c2ccc(-c3ccccc3)cc2)sc1-c1ccccc1
IC50 [3]: 2.2 µM

CC(=O)Oc1nc(-c2ccc(C(=O)O)cc2)sc1C
IC50 [3]: 14 µM

Cc1sc(-c2ccc(-c3ccccc3)cc2)nc1O
inhibition [2]: 40%

CCCCCC(=O)Oc1nc(-c2ccccc2)sc1-c1ccccc1
IC50 [3]: 1.3 µM | IC50 [5]: 0.5 µM

CCCCc1sc(-c2ccccc2)nc1O
IC50 [3]: 18 µM

Cc1ccc(-c2nc(O)c(-c3ccccc3)s2)cc1
IC50 [6]: 0.74 µM | IC50 [3]: 0.8 µM
